Screening data from PubChem BioAssay.
ABCG2 block: human ABCG2 inhibition, ABCB1 as counter-screen | Q9UNQ0 | IgMXP3 cells, JC-1 efflux, flow cytometry | inhibition, % at 6.6 µM | 190,000 tested, 0.1% active;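 active = inhibition above 80%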
Target sequence (Q9UNQ0 whole entry, looked up): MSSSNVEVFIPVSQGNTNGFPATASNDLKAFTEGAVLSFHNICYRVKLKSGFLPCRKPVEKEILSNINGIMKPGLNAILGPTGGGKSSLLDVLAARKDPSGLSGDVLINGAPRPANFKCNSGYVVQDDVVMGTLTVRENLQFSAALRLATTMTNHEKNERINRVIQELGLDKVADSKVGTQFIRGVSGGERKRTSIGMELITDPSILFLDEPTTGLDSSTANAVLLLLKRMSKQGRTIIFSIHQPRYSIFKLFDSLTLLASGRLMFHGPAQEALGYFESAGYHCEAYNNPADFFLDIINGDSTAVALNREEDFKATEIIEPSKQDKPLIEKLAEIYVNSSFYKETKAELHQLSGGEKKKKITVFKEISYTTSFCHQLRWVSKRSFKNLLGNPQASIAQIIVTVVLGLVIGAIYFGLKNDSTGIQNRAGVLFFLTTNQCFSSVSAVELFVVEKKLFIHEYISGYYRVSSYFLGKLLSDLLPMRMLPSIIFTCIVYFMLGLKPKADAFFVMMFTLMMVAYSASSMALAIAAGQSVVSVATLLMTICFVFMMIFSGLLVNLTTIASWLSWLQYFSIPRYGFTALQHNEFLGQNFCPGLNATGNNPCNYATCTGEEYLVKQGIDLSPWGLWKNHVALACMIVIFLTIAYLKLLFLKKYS
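Test system: IgMXP3 (ABCG2) plus far-red-tagged CCRF-Adr (ABCB1) cells / Amount: 3 million cells/mL in well / Reagent: JC-1 transporter substrate / Timing: 10 min compound exposure, 25 °C / Signal: flow cytometry, 530 nm JC-1 signal / Read-out: percent efflux inhibition, scaled nicardipine 100% to DMSO 0% / Benchmarks: nicardipine as high control, DMSO as low control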
ABCB1 inh: human ABCB1 inhibition, ABCG2 as counter-screen; P08183; CCRF-Adr cells, JC-1 efflux, flow cytometry; inhibition, % at 6.6 µM; 190,000 tested, 0.067% active; in the data active = inhibition above about 40%;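 also: higher value means more JC-1 retained so stronger ABCB1 efflux block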
PHOSPHO1 inh: blocks human PHOSPHO1 phosphatase activity. recombinant PHOSPHO1, absorbance phosphatase assay. 290,000 tested, 1.1% active. inhibition, % at 13.3 µM; in the data active = inhibition above about 60%
HSV augment: increases HSV replication in cells; maximum fold increase; HSV replication augmentation in cells, fold increase; 220,000 tested, 0.005% active; in the data active = maximum fold increase above about 1.5; tested in PC3 cells
NCF1 inh: p47phox (human) inhibition; P14598; inhibition, % at 24.7 µM; p47phox/p22phox peptide binding, fluorescence polarization, 2 h; 220,000 tested, 0.53% active;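 active = inhibition above about 30%, limit read from the data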
PKD1 kinase inh: inhibitors of human PKD1 kinase; 200,000 tested, 0.056% active; PKD1 kinase fluorescence polarization assay; Q15139; inhibition, % (no concentration beside the values); AID 797; in the data active = inhibition above about 50%
Hits are given with their value; - = inactive; . = no result given; ! = not confirmed by another sample. This is a sample that favours compounds with a hit; in the whole collection about 1.6% have one here.

SMILES	ABCG2 block	ABCB1 inh	PHOSPHO1 inh	HSV augment	NCF1 inh	PKD1 kinase inh
CN(C)C(=O)CSc1nnc2sc3ccccc3n12	.	.	-	-	.	-
CCCn1c(SCC(=O)c2ccc3c(c2)OCCO3)n[nH]c1=O	-	-	-	-	-	-
O=C(CNC(=O)c1ccccc1F)Nc1ccccc1C(F)(F)F	-	-	69	-	-	-
CCn1ncc(Cl)c1C(=O)Nc1ccc2c(c1)CCC2	.	.	-	.	.	.
COc1ccccc1CNC(=O)/C=C/c1ccc(Br)o1	-	-	-	-	-	-
Cc1ccc(NN2C(=O)C=C(c3ccccc3)C2=O)cc1	-	-	61	-	-	-
CCOc1ccc2nc(SC3CC(=O)N(c4ccc(C)cc4)C3=O)sc2c1 (stereo not drawn)	-	-	84.3	-	-	-
CC(=O)CC1=NC(C)(C)Cc2ccccc21	-	-	-	-	-	-
NNc1ccc(Cl)c(C(=O)O)c1	.	.	88	-	-	.
CCc1nnc(NC(=O)CSc2ccc(-c3ccco3)nn2)s1	-	-	72	.	-	-
COc1ccccc1CNS(=O)(=O)c1cc(CN2C(=O)c3cccnc3C2=O)ccc1OC	.	.	-	.	.	.
Cc1nc2nc[nH]c2cc1Br	-	-	-	-	-	-
COc1ccccc1/C=C/C=N/n1c(-c2ccncc2)n[nH]c1=S	-	-	78.7	.	-	-
COc1cccc(C(=O)Nc2cc(NC(=O)c3cccs3)ccc2C)c1OC	.	.	-	.	.	.
Cn1c(SCC(=O)Nc2ccc3nc(SCC(=O)N4CCCC4)sc3c2)nnc1-c1ccc(N)cc1	-	-	67	.	-	-
Cc1snc(SCC(=O)c2ccc([N+](=O)[O-])cc2)c1C#N	-	-	72	-	-	-
COc1ccc(-c2n[nH]c(=S)n2/N=C/C=C\c2ccccc2OC)cc1	-	-	66.3	-	-	-
COc1ccc(CCNC(=O)Nc2ccc(F)cc2F)cc1OC	.	.	-	.	.	.
O=S(=O)(c1ccccc1)N1CCC2(CC1)OCCO2	-	-	-	-	-	-
Cc1onc(-c2c(Cl)cccc2Cl)c1C(=O)N/N=C(\N)COc1ccc(Cl)cc1	-	-	-	-	-	-
O=C(O)c1ccc(CSc2nc3ccccc3o2)cc1	-	-	-	-	-	-
COc1cc(C(CCN2CCCC2)c2c(OC)cc(OC)c3c(-c4ccccc4)cc(=O)oc23)cc(OC)c1OC (stereo not drawn)	.	.	-	-	-	.
Cc1ccc(-c2n[nH]c(=S)n2/N=C/C=C\c2ccccc2[N+](=O)[O-])cc1	-	-	92.4	-	-	-
Cc1onc(-c2c(Cl)cccc2Cl)c1C(=O)N1C(C)CCCC1C (stereo not drawn)	.	.	-	.	.	.
C/C(=N\Nc1ncc(Cl)cc1Cl)c1ccccn1	-	-	-	-	-	61.4
SMILES	ABCG2 block	ABCB1 inh	PHOSPHO1 inh	HSV augment	NCF1 inh	PKD1 kinase inh
CC(C)COC(=O)c1ccc2c(c1O)C(=O)c1ccccc1C2=O	-	-	80.4	-	-	-
CCN(CC)c1ccc(/C=N/Nc2ccccc2)c(O)c1	-	-	91	-	-	-
CCNC(=S)NNC(=O)c1cc(-c2cccc(C)c2)nc2ccccc12	-	-	71.9	-	-	-
COCC(C)N1CCC(Oc2ccc(C(=O)N3CCCC3)cc2)CC1 (stereo not drawn)	.	.	-	.	.	.
CCCCCC(=O)NN1C(=S)N(c2ccc(OC)cc2)C(=O)C1CC(=O)Nc1ccccc1 (stereo not drawn)	.	.	-	-	-	.
COc1c2ccoc2nc2c(OC)c(OCC(OC(C)=O)C(C)(C)O)ccc12 (stereo not drawn)	-	-	-	.	161	-
COc1ccc(C(=O)NCCn2cc(SCC(=O)NCC3CCCO3)c3ccccc32)cc1 (stereo not drawn)	.	.	-	.	.	.
Cc1ccc(C(=O)c2sc3nsc(C)c3c2N)cc1	-	-	98	-	-	-
Cc1ccc(C(=O)NCC(=O)N2CCC(Cc3ccccc3)CC2)cc1	.	.	62.6	.	.	.
CC(=O)c1ccc(NCC(=O)N2CCN(c3ccccc3)CC2)cc1	-	-	97.6	.	-	-
C=CCNC(=S)Nc1c(N)n(C)c(=O)n(C)c1=O	.	.	-	-	-	.
N#Cc1c(C(F)(F)F)cc(=O)[nH]c1SCC(=O)O	-	-	-	-	-	-
O=C(Nc1ccnn1C1CCN(C2CCCC2)CC1)c1ccccc1	.	.	-	.	.	.
